Data published in ChEMBL document CHEMBL5338714, “Design, synthesis and biological evaluation of biphenyl-benzamides as potent FtsZ inhibitors” (Eur J Med Chem, 2022).

Tests used:
[1] = Metabolic stability in mouse liver microsomes assessed as half life preincubated for 5 mins followed by NADPH addition measured upto 45 mins by LC/MS analysis; format: ADME, Microsome; settings: time < 50 min
In short: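 Liver microsomes at 0.75 mg/mL final protein, with test article and NADPH regeneration system (6 mM) in 100 mM phosphate buffer, pH 7.4. Preincubated 5 min at 37 °C, then started with NADPH. Quenched with acetonitrile containing internal standard at 5, 15, 30 and 45 min, centrifuged, and percent remaining measured by LC/MS. Ketanserin served as reference.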

Staphylococcus aureus = test: Selectivity ratio of MBC for Staphylococcus aureus ATCC25923 to MIC for Staphylococcus aureus ATCC25923; format: functional
In short: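 After 24 h of broth microdilution, 5 µL from clear wells plated on LB agar and incubated aerobically for 24 h at 37 °C. MBC is the lowest concentration with no colonies. Ratio is MBC over MIC, with ≤4 taken as bactericidal and >4 as bacteriostatic.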

For `Cc1cc(Cl)ccc1-c1cccc(COc2ccc(F)c(C(N)=O)c2F)c1`, the half-life [1] was 5.09 min and the Selectivity ratio (Staphylococcus aureus) was 2.
